Bioassay records as filed in PubChem BioAssay.
RGS4 block – human RGS4 inhibition | B-score at 10 µM | HEK293 M3R/RGS4 inducible, Fluo-4 calcium flux; stronger effect = higher value; triggered by carbachol at its EC20 | P49798 | 310,000 compounds, 0.45% hits;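 active means B-score, a plate-corrected calcium signal, over three deviations above library mean, with baseline fluorescence within five deviations of library mean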;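 further: RGS4 expression induced by doxycycline in cells with stable M3 receptor; B-score is computed from the integrated fluorescence ratio over baseline after carbachol; higher B-score means a larger calcium signal and so more RGS4 inhibition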
Target sequence (P49798 whole entry, looked up): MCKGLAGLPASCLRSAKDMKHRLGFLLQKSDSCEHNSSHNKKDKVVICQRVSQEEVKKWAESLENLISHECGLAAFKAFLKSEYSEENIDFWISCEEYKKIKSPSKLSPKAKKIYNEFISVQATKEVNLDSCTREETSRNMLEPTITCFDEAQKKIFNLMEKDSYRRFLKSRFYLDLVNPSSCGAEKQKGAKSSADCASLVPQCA
MrgX1 PAM – human MrgX1 positive allosteric modulation, primary screen; Q96LB2; MrgX1-HEK293, Fluo-4 calcium flux, FDSS; stronger effect = higher value; B-score at 10 µM; 310,000 compounds, 0.63% hits;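 active means plate-corrected calcium response at least 3 library SD above typical, normal starting fluorescence, not activating the receptor alone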;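 further: compound read alongside a low EC10 to EC30 dose of BAM8-22 agonist; peak minus trough fluorescence over baseline measured at the second addition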
Target sequence (Q96LB2 whole entry, looked up): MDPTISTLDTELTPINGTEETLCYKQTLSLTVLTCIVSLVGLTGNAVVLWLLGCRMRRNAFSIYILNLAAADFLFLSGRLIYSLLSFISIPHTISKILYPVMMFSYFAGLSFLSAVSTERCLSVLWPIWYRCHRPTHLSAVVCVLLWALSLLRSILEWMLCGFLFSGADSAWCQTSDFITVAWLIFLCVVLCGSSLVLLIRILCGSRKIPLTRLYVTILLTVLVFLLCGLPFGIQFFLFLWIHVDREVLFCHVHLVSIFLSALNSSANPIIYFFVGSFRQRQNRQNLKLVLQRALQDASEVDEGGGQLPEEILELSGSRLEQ
MrgX1 antagonist – blocks BAM8-22 activation of human MrgX1 receptor | B-score at 10 µM | Q96LB2 | 310,000 compounds, 1.3% hits | AID 588676 | MRGX1-HEK293 calcium flux, Fluo-4, BAM8-22 antagonism; stronger effect = lower value;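 active means calcium-response B-score plate-corrected more than 3 library SD below zero, starting fluorescence within 5 deviations, no agonist response on first addition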;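 further: peak minus trough fluorescence over baseline after final BAM8-22 challenge near maximal dose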
MrgX1 agonist – human MrgX1 receptor agonism, primary screen; Q96LB2; MrgX1-HEK293 cells, Fluo-4 calcium fluorescence, agonist mode; stronger effect = higher value; B-score at 10 µM; 310,000 compounds, 0.44% hits;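 active means calcium response B-score plate-corrected fluorescence ratio at least 3 library SD, with starting fluorescence B-score inside 5 SD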
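times = overnight plating, then 30 min 37 °C plus 30 min room-temperature dye loading | assay system = stable human MrgX1 HEK293 cell line | input = fifteen thousand cells per well | signal = kinetic calcium dye fluorescence, Fluo-4 NW | dosing = compound delivered in addition one of three | read-out = B-scored fluorescence response ratio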
RGS4 pot – potentiators or activators of RGS4 | HEK293 M3R/inducible RGS4, carbachol calcium flux Fluo4; stronger effect = lower value | B-score at 10 µM | 310,000 compounds, 0.92% hits | AID 463111;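 active means B-score of the integrated calcium signal more than 4 SD below the library mean, with starting fluorescence not abnormally high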;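 further: negative B-score means reduced calcium response which marks RGS4 activation or potentiation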
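Assay system: HEK293 FlpIn-TREx cells, stable M3R, doxycycline-inducible RGS4 / Probe or stimulus: carbachol, ECmax concentration / Times: overnight RGS4 induction, 30 min dye load 37 °C, 20 min compound RT / Signal: kinetic calcium fluorescence imaging with Fluo4-AM dye, 2 µM / Measure: Agonist-evoked peak-minus-minimum fluorescence over baseline, integrated ratio, B score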
Starred values were filed as active, the others as inactive; i = inactive; / = no result shown. The list is not random: actives were taken first. Their share in the collection is about 3.5%.

SMILES	RGS4 block	MrgX1 PAM	MrgX1 antagonist	MrgX1 agonist	RGS4 pot
COc1cccc(NC(=O)c2cc3cccc(OC)c3o/c2=N\O)c1	6.1*	i	i	i	i
COc1ccc([N+](=O)[O-])cc1NC(=O)C1(c2ccccc2)CCOCC1	i	8.7*	i	i	i
CN(C)C(=O)c1sccc1Oc1ccc(F)cc1[N+](=O)[O-]	i	i	i	i	i
CCc1ccc(S(=O)(=O)/N=C2/C=C(Sc3ncn[nH]3)C(=O)c3ccccc32)cc1	/	7*	i	i	/
Cc1ccc(N2CCC(N3CCN(C4CCCCC4)C(CCO)C3)CC2)cc1 (centres undefined)	i	i	i	i	i
Oc1ccccc1N1CCN(c2ncnc3scc(-c4ccc(F)cc4)c23)CC1	i	i	i	i	i
CCCCCCSc1cc(-c2nc3cc(C)ccn3c2NCCCC)ccc1OC	i	i	i	i	i
Cc1ccc(S(=O)(=O)N2CCN(C(=O)c3ccc(Br)o3)CC2)c(C)c1	i	i	i	i	i
COc1ccc(CCNC(=O)c2n[nH]c(=O)c3ccccc23)cc1	i	i	i	i	i
CCC(C)[C@H]1CNC(=S)N1CCc1cc(C(F)(F)F)cc(C(F)(F)F)c1 (some centres undefined)	i	i	-5.2*	i	i
Cc1ccc(OCC(=O)NNC(=S)NC(=O)c2ccc(Br)o2)c(C)c1	i	10*	i	i	-11*
COc1ccc(-c2cc(-c3ccccc3)nc(Cl)n2)cc1OC	i	i	i	i	-7*
COc1cccc(N2CCN(C(=O)CCCCCNc3nc(=S)[nH]c4ccccc34)CC2)c1	i	i	i	i	i
CC(C(=O)NCCN1C(=O)S/C(=C\c2cccs2)C1=O)N1C(=O)c2ccccc2C1=O (centres undefined)	i	i	i	i	i
O=C(/C=C\Nc1cccc(F)c1)c1ccc2c(c1)OCO2	i	i	-4.7*	i	i
NC(=O)c1sc(=S)n2c1[nH]c(=O)c1sccc12	i	16*	i	i	i
OC1(C#CCN2CCCC2)c2ccccc2-c2ccccc21	i	i	i	i	-7*
CC(C)N1CCN(C(=O)C2CCC(=O)N(CCc3cccc(F)c3)C2)CC1 (centres undefined)	i	/	/	/	i
COc1ccc(NS(=O)(=O)c2cc(-c3cnc(C4CC4)o3)ccc2C)cc1	i	i	i	i	i
CC[N+](C)(CC)CCC(c1ccccc1)C1CCCCC1 (centres undefined)	i	i	i	i	-8.7*
COc1ccc(CCN(Cc2cc3cc(C)cc(C)c3nc2Cl)C(=O)C2CC2)cc1	i	i	i	i	-7.2*
COCCCN1CCN(C2Cc3ccccc3Sc3ccc(Cl)cc32)CC1 (centres undefined)	i	i	i	i	i
O=C(O)CCSCCCN1C(=O)c2cccc3cccc(c23)C1=O	i	i	i	i	i
CCOC(=O)C1=C(COC(=O)/C=C/c2ccccc2Cl)NC(=O)NC1C (centres undefined)	i	8.5*	i	i	i
CCOC(=O)C1CCN(C(=O)CC2(CC(=O)O)CCCC2)CC1	i	i	i	i	i
SMILES	RGS4 block	MrgX1 PAM	MrgX1 antagonist	MrgX1 agonist	RGS4 pot
CCn1c(N2CCN(Cc3ccc([N+](=O)[O-])cc3)CC2)nc2ccccc21	i	i	i	i	i
O=C(NC(=S)NNC(=O)c1cccs1)c1ccco1	i	i	i	28*	i
CCOC(=O)C1=NN(C(=O)c2ccc(C)cc2)C(O)(c2ccc(Cl)cc2)C1 (centres undefined)	i	i	i	54*	-9.3*
O=c1cc(-c2ccccc2Cl)oc2c(NS(=O)(=O)c3cc(Cl)cc(Cl)c3O)ccc(O)c12	i	i	i	40*	i
O=C1NN(c2ccccc2)C(=O)/C1=C/c1cccs1	i	i	i	43*	i
O=C(N=C1SC2CS(=O)(=O)CC2N1c1ccc(OC(F)(F)F)cc1)C1CC1 (centres undefined)	i	i	i	i	i
O=C(CCC(=O)OCC(=O)c1cccc([N+](=O)[O-])c1)Nc1ccccc1Cl	i	i	-7*	i	i
CC(C)c1nc2c(c(=O)c3ccccc3n2C)c(=O)n1CCc1ccccc1	i	i	i	i	i
Nc1ccccc1C(=O)NCc1ccc(Cl)cc1	i	i	i	i	i
O=C(Nc1ccc(F)cc1F)C1CCN(S(=O)(=O)c2cccnc2)CC1	i	i	i	i	i
COCc1cc(Sc2cccc(Cl)c2Cl)nc(-c2ccccc2)n1	i	8*	i	i	i
CC1CCN(Cc2ccc(NC(=O)C3CCN(c4nnc(-n5cccc5)s4)CC3)cc2)CC1	i	i	i	i	-8.2*
COc1cccc(NC(=O)c2cc3ccccc3o/c2=N\O)c1	i	i	i	27*	i
Cc1cccc(CN2CCCC(C(=O)Nc3ccc(-c4cscn4)cc3)C2)c1 (centres undefined)	i	i	i	i	-7.3*
CN1CCCN(C(=O)c2cc(-c3ccc(Cl)c(Cl)c3Cl)nc3ccccc23)CC1	i	i	i	41*	i
O=c1ccn([C@H]2C[C@H](O)[C@@H](CO)O2)c(=O)[nH]1	i	i	-6.8*	i	i
Cc1c(NS(=O)(=O)c2cccc(C(=O)O)c2)c(=O)n(-c2ccccc2)n1C	i	i	i	i	i
Cc1ccc(-c2nc(N)s[n+]2-c2ccccc2)cc1	i	i	i	i	-9.8*
C=C(C)CSc1nnc(CCCCCNC(=O)OC(C)(C)C)o1	i	i	i	i	i
CCC(=O)c1ccccc1OCCCN1CCC(Cc2ccccc2)CC1	i	i	-5.6*	i	i
Cc1ccc(-c2nc(S(=O)(=O)c3ccc(C)cc3)c(SCC(N)=O)o2)cc1	i	i	i	i	i
Cc1ccc(NC(=O)CSc2nc(=O)n(CCCN3CCOCC3)c3c2CCCC3)c(C)c1	i	i	i	i	i
